Results reported in BindingDB's records for doi:10.1016/j.ejmech.2020.112417 (University of Houston, 2020).

Target: Nucleotide-binding oligomerization domain-containing protein 2 (Homo sapiens, UniProt Q9HC29)
Test: Inhibition of human NOD2 expressed in HEK293 cells coexpressing NFkappaB-SEAP reporter measured after 7 to 9 hrs by HEKBIue reporter assay
In short: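 IC50 values reported as the mean of two or three determinations ± standard deviation.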

Nucleotide-binding oligomerization domain-containing protein 2, sequence (Q9HC29 whole entry, the tested form may be a part): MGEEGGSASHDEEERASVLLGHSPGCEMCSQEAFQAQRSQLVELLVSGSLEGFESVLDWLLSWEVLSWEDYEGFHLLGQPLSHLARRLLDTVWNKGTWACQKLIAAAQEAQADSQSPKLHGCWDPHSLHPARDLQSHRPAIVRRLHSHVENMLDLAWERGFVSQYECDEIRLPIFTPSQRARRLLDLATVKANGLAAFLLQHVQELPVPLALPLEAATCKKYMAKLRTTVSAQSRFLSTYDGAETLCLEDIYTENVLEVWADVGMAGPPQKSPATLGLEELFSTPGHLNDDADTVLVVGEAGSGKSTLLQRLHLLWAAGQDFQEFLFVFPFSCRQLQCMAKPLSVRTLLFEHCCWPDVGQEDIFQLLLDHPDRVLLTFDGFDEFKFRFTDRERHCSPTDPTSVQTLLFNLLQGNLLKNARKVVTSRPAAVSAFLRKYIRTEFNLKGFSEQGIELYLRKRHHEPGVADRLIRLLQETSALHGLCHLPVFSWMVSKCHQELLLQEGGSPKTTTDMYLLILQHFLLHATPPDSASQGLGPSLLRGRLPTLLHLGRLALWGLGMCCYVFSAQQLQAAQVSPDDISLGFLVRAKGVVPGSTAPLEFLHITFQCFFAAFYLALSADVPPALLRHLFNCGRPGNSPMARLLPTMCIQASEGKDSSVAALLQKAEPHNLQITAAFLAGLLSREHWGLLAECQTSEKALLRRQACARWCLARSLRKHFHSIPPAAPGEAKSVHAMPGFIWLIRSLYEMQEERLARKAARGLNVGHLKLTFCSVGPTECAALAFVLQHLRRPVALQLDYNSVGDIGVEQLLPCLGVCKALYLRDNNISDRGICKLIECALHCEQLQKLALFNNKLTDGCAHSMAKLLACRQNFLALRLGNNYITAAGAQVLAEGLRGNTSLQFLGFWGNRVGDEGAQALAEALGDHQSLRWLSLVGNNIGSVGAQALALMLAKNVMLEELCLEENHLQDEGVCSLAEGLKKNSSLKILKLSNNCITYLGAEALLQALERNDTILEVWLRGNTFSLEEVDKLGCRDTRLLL

Row | Compound | IC50 [nM]
1 | CCCS(=O)(=O)Nc1cc(-c2cc(-c3ccc(N4CCNCC4)cc3)cnc2N)ccc1C | 1060
2 | CCCS(=O)(=O)Nc1cc(-c2cc(-c3ccc(N4CCNCC4)cc3)cnc2N)cc(C)c1OC | 129
3 | COc1cc(NS(C)(=O)=O)cc(-c2cc(-c3ccc(N4CCNCC4)cc3)cnc2N)c1 | 390
4 | CCCS(=O)(=O)Nc1cc(-c2cc(-c3cccc(N4CCNCC4)c3)cnc2N)cc(F)c1OC | 16
5 | CCCS(=O)(=O)Nc1cc(OC)cc(-c2cc(-c3ccc(N4CCNCC4)cc3)cnc2N)c1 | 243
6 | CCS(=O)(=O)Nc1cc(OC)cc(-c2cc(-c3ccc(N4CCNCC4)cc3)cnc2C)c1 | 5240
7 | CCCS(=O)(=O)Nc1cc(-c2cc(-c3ccc(N4CCNCC4)cc3)cnc2N)cc(OC)c1C | 3350
8 | CCCS(=O)(=O)Nc1cc(-c2cc(-c3ccc(N4CCNCC4)cc3)cnc2N)ccc1OC | 420
9 | COc1cc(NS(C)(=O)=O)cc(-c2cc(-c3ccc(N4CCNCC4)cc3)cnc2C)c1 | 3700
10 | CCCS(=O)(=O)Nc1cc(-c2cc(-c3ccc(N4CCNCC4)cc3)cnc2N)cc(OC)c1OC | 1
11 | CCCS(=O)(=O)N1CCc2ccc(-c3cc(-c4ccc(N5CCNCC5)cc4)cnc3N)cc21 | 2430
12 | CCCS(=O)(=O)Nc1cc(-c2cc(-c3ccc(N4CCNCC4)cc3)cnc2C)cc(F)c1OC | 2560
13 | CCCS(=O)(=O)Nc1cc(-c2cncc(-c3ccc(N4CCNCC4)cc3)c2)cc(F)c1OC | 352
14 | COc1cc(-c2cc(-c3ccc(N4CCNCC4)cc3)cnc2N)cc(F)c1OC | 595
15 | COc1cc(NS(=O)(=O)C(C)C)cc(-c2cc(-c3ccc(N4CCNCC4)cc3)cnc2N)c1 | 121
16 | CCCS(=O)(=O)Nc1cc(OC)cc(-c2cc(-c3ccc(N4CCNCC4)cc3)cnc2C)c1 | 2670
17 | CCCS(=O)(=O)Nc1ccc(-c2cc(-c3ccc(N4CCNCC4)cc3)cnc2C)cc1OC | 2940
18 | CCCS(=O)(=O)Nc1cc(-c2cc(-c3ccc(N4CCNCC4)cc3)cnc2N)cc(F)c1OC | 26
19 | CCCS(=O)(=O)Nc1cc(-c2cc(-c3ccc(N4CCNCC4)cc3)cnc2N)cc(Cl)c1OC | 46
20 | CCCS(=O)(=O)Nc1cc(-c2cc(-c3ccc(N4CCNCC4)cc3)cnc2N)ccc1O | > 5000
21 | COc1cc(NS(=O)(=O)c2ccccc2)cc(-c2cc(-c3ccc(N4CCNCC4)cc3)cnc2N)c1 | 53
22 | COc1cc(NS(=O)(=O)C(C)C)cc(-c2cc(-c3ccc(N4CCNCC4)cc3)cnc2C)c1 | 523
23 | CCCS(=O)(=O)N1CCOc2ccc(-c3cc(-c4ccc(N5CCNCC5)cc4)cnc3N)cc21 | 1010
24 | CCCS(=O)(=O)Nc1cc(-c2cc(-c3ccc(N4CCNCC4)cc3)cnc2N)cc2c1OCCO2 | 2460
25 | CCOc1cc(NS(=O)(=O)C(C)C)cc(-c2cc(-c3ccc(N4CCNCC4)cc3)cnc2N)c1 | 46
26 | CCCS(=O)(=O)NCc1cc(-c2cc(-c3ccc(N4CCNCC4)cc3)cnc2N)ccc1OC | 1290
27 | CCCS(=O)(=O)Nc1cc(-c2cc(-c3cccc(S(C)(=O)=O)c3)cnc2N)ccc1OC | 2660
28 | CC(C)Oc1cc(NS(=O)(=O)C(C)C)cc(-c2cc(-c3ccc(N4CCNCC4)cc3)cnc2N)c1 | 323
